# Data published in ChEMBL document CHEMBL3351313, “Discovery of (S)-2-cyclopentyl-N-((1-isopropylpyrrolidin2-yl)-9-methyl-1-oxo-2,9-dihydro-1H-pyrrido[3,4-b]indole-4-carboxamide (VU0453379): a novel, CNS penetrant glucagon-like peptide 1 receptor (GLP-1R) positive allosteric modulator (PAM)” (J Med Chem, 2014).
# Activity calls are given as the source filed them. The rule behind the calls is not given here.
# Tests used:
# [1] = molecular target: T1, Glucagon-like peptide 1 receptor (Homo sapiens, UniProt P43220); experiment: Positive allosteric modulation of human recombinant GLP1 receptor expressed in 9-3-H cells by calcium mobilization assay; format: functional, cell-based
# T1 sequence (P43220 whole entry): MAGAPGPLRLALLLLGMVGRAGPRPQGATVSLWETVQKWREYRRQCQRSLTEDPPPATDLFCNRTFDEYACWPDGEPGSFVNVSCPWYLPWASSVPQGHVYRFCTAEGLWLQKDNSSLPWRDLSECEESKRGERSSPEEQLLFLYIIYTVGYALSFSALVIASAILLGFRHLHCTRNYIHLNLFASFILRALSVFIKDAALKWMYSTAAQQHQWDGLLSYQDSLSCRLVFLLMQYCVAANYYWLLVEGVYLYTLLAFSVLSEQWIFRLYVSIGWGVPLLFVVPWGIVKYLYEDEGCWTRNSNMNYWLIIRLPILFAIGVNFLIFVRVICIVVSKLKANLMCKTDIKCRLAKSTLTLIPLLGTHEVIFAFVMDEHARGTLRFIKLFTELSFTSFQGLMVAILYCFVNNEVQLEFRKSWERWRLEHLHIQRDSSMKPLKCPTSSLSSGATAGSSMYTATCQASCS
# [2] = molecular target: T1, Glucagon-like peptide 1 receptor; experiment: Positive allosteric modulation of human recombinant GLP1 receptor expressed in 9-3-H cells by calcium mobilization assay relative to control; format: functional, cell-based
# Cytochrome P450 1A2 = molecular target: T2, Cytochrome P450 1A2 (Homo sapiens, UniProt P05177); experiment: Inhibition of CYP1A2 (unknown origin); format: ADME
# T2 sequence (P05177 whole entry): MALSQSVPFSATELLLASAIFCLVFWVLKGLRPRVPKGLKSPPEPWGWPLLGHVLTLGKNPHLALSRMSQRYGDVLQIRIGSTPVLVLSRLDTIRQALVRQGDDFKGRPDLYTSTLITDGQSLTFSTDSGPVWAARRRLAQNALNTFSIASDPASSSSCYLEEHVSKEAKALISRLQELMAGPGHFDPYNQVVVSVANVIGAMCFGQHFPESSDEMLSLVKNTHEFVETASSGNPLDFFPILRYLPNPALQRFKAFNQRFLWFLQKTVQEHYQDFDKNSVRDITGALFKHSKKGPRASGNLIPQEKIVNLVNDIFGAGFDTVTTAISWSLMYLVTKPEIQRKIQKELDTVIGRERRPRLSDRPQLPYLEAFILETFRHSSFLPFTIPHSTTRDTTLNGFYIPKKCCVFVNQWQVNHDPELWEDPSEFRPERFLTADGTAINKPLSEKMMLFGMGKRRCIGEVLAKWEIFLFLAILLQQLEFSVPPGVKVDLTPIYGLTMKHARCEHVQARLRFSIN
# Summary of the method: (§1)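 An in vitro cassette P450 inhibition assay was run in microsomes, with 1A2, 2C9, 2D6 and 3A4 tested together. IC50 values are reported in μM.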
# Cytochrome P450 2C9 = Cytochrome P450 2C9 (Homo sapiens, UniProt P11712); experiment: Inhibition of CYP2C9 (unknown origin); format: ADME; summary of the method: as §1
# Sequence of Cytochrome P450 2C9 (P11712 whole entry): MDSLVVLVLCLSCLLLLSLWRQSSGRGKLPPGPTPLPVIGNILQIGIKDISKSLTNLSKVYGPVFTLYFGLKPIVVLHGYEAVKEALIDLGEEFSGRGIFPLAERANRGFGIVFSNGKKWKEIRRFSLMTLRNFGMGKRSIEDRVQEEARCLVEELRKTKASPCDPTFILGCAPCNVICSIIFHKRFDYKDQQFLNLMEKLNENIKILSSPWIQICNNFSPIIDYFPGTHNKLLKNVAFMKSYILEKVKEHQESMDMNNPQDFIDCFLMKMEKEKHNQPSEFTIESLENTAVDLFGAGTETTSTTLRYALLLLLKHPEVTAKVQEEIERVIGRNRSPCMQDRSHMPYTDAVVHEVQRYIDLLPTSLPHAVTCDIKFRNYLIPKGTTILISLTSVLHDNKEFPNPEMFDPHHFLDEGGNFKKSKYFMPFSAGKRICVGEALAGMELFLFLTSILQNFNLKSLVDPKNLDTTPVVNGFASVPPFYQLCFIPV
# Cytochrome P450 2D6 = Cytochrome P450 2D6 (Homo sapiens, UniProt P10635); experiment: Inhibition of CYP2D6 (unknown origin); format: ADME; summary of the method: as §1
# Sequence of Cytochrome P450 2D6 (P10635 whole entry): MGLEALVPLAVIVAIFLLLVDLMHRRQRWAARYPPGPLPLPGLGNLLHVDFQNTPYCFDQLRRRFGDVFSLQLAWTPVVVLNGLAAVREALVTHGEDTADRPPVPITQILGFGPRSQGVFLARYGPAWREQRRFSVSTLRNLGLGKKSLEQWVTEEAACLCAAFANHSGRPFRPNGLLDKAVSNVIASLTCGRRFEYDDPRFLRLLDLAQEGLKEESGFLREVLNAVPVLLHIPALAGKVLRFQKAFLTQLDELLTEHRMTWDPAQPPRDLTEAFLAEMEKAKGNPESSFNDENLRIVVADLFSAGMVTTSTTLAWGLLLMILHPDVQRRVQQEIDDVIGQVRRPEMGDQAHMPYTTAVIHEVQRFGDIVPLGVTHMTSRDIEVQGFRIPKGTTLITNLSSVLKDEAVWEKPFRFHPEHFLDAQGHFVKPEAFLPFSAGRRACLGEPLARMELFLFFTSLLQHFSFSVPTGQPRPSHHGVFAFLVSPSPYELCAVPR
# Cytochrome P450 3A4 = Cytochrome P450 3A4 (Homo sapiens, UniProt P08684); experiment: Inhibition of CYP3A4 (unknown origin)
# Sequence of Cytochrome P450 3A4 (P08684 whole entry): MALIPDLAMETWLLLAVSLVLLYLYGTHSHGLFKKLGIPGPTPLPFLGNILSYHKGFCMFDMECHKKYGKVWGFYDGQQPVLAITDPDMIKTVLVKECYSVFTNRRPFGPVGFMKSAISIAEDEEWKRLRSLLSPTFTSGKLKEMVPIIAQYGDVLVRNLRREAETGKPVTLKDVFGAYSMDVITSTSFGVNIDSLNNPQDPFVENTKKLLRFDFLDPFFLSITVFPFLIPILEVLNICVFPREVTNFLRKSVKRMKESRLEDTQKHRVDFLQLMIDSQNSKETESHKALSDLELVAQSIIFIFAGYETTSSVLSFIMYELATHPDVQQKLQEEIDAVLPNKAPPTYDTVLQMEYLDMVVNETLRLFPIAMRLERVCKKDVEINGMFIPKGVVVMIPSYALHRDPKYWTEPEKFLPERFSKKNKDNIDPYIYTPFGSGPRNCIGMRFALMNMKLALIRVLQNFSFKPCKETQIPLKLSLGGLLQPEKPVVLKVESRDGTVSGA
# Plasma [3] = experiment: Fraction unbound in human plasma; format: ADME, cell-free
# Plasma [4] = experiment: Fraction unbound in rat plasma; format: ADME, cell-free
# [5] = molecular target: Melanocortin receptor 4 (Homo sapiens) (UniProt P32245); experiment: Activity at melanocortin 4 receptor (unknown origin)
# Sequence of Melanocortin receptor 4 (Homo sapiens) (P32245 whole entry): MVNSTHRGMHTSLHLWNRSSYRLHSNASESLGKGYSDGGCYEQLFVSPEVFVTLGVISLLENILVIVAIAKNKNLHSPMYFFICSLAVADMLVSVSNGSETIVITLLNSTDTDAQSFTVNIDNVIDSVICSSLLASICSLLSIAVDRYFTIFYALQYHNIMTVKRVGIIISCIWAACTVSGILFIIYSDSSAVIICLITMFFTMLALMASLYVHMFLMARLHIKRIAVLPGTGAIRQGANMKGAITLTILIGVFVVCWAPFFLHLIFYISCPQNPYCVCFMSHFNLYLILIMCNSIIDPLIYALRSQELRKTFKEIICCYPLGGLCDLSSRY
# [6] = molecular target: Glucagon receptor (Homo sapiens) (UniProt P47871); experiment: Activity at glucagon receptor (unknown origin)
# Sequence of Glucagon receptor (Homo sapiens) (P47871 whole entry, looked up): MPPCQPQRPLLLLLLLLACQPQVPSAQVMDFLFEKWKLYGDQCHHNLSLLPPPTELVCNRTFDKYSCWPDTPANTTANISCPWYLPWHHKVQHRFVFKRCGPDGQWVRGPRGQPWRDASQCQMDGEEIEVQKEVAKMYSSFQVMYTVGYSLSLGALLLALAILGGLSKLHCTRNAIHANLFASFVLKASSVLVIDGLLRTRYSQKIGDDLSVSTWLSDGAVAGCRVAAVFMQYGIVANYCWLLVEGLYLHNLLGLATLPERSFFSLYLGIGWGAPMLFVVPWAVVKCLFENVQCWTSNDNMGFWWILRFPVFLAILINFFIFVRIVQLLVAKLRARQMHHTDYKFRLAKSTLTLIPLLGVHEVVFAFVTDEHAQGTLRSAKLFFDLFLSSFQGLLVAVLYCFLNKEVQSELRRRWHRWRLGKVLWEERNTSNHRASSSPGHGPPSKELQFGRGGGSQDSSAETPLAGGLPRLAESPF
# [7] = molecular target: T1, Glucagon-like peptide 1 receptor; experiment: Positive allosteric modulation of human recombinant GLP1 receptor expressed in 9-3-H cells by calcium mobilization assay in presence of EC20 of GLP1; format: functional, cell-based
# [8] = molecular target: T1, Glucagon-like peptide 1 receptor; experiment: Positive allosteric modulation of human recombinant GLP1 receptor expressed in 9-3-H cells by calcium mobilization assay in presence of EC20 of GLP1 relative to control; format: functional, cell-based
# [9] = molecular target: T1, Glucagon-like peptide 1 receptor; experiment: Positive allosteric modulation of human recombinant GLP1 receptor expressed in 9-3-H cells by calcium mobilization assay in presence of EC20 of exenatide; format: functional, cell-based
# [10] = molecular target: T1, Glucagon-like peptide 1 receptor; experiment: Positive allosteric modulation of human recombinant GLP1 receptor expressed in 9-3-H cells by calcium mobilization assay in presence of EC20 of exenatide relative to control; format: functional, cell-based
# [11] = molecular target: T1, Glucagon-like peptide 1 receptor; experiment: Positive allosteric modulation of human recombinant GLP1 receptor expressed in 9-3-H cells by calcium mobilization assay in presence of EC20 of liragulitide; format: functional, cell-based
# [12] = molecular target: T1, Glucagon-like peptide 1 receptor; experiment: Positive allosteric modulation of human recombinant GLP1 receptor expressed in 9-3-H cells by calcium mobilization assay in presence of EC20 of liragulitide relative to control; format: functional, cell-based
# [13] = molecular target: T1, Glucagon-like peptide 1 receptor; experiment: Positive allosteric modulation of human recombinant GLP1 receptor expressed in 9-3-H cells assessed as fold change at 30 uM by calcium mobilization assay […] relative to control; format: functional, cell-based
# [14] = Intrinsic clearance in human liver microsomes; format: ADME; conditions: read-out: CLH
# Summary of the method: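 Human liver microsome clearance was scaled to predicted hepatic clearance by the well-stirred model. The model used 20 g liver per kg body weight and 21 mL/kg hepatic blood flow.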
# [15] = Intrinsic clearance in rat liver microsomes; format: ADME; conditions: read-out: CLH
# Brain = experiment: Fraction unbound in rat brain homogenate; format: ADME, tissue-based
# Nucleic Acid = experiment: Ratio of drug level in brain to plasma at 10 mg/kg, ip; format: ADME, organism-based; parameters: dose 10 mg/kg, route intraperitoneal; conditions: rat
# Summary of the method: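 Rats were dosed IP at 10 mg/kg. Plasma and brain levels were measured at 0.5 h, and the brain:plasma ratio was given as Kp and as Kp,uu, using unbound fractions.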
# [16] = Half life in rat at 1 mg/kg, iv and […], po; format: ADME, organism-based; parameters: dose 1 mg/kg, route oral; conditions: in vivo
# Summary of the method: (§2)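 Male Sprague–Dawley rats were dosed IV at 1 mg/kg and PO at […]. Plasma pharmacokinetic parameters were derived from these doses.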
# Rattus norvegicus = experiment: Volume of distribution at steady state in rat at 1 mg/kg, iv and […], po; format: ADME, organism-based; parameters: dose 1 mg/kg, route oral; conditions: in vivo; summary of the method: as §2
smiles,measurement,setting,value
COc1ccccc1CN1CCC[C@H]1CNC(=O)c1cn(C2CCCC2)c(=O)c2c1c1ccccc1n2C,EC50,[1]; read-out: EC50,12.1 µM
same,Emax,[2],68.3%
CCN1CCC[C@H]1CNC(=O)c1cn(C2CCCC2)c(=O)c2c1c1ccccc1n2C,EC50,[1]; read-out: EC50,2.4 µM
same,EC50,[1]; read-out: pEC50 (converted),2.04 µM
same,Emax,[2],53.4%
same,IC50,Cytochrome P450 1A2,> 20 µM
same,IC50,Cytochrome P450 2C9,> 20 µM
same,IC50,Cytochrome P450 2D6,> 20 µM
same,IC50,Cytochrome P450 3A4,3.2 µM
same,Fu,Plasma [3],> 10%
same,Fu,Plasma [4],> 10%
CCN1CCCC1CNC(=O)c1cn(C2CCCC2)c(=O)c2c1c1ccccc1n2C (racemic),EC50,[1]; read-out: EC50,4.1 µM
same,Emax,[2],58.9%
same,Activity,[5],inactive
same,Activity,[6],inactive
CCCCCCN1CCC[C@H]1CNC(=O)c1cn(C2CCCC2)c(=O)c2c1c1ccccc1n2C,EC50,[1]; read-out: EC50,10.3 µM
same,Emax,[2],55.7%
CC(C)N1CCC[C@H]1CNC(=O)c1cn(C2CCCC2)c(=O)c2c1c1ccccc1n2C,EC50,[1]; read-out: EC50,1.3 µM
same,Emax,[2],59.2%
same,IC50,Cytochrome P450 1A2,> 30 µM
same,IC50,Cytochrome P450 2C9,> 30 µM
same,Fu,Plasma [3],0.146
same,Fu,Plasma [4],0.158
same,EC50,[7],1.8 µM
same,Emax,[8],59.2%
same,EC50,[9],8.4 µM
same,Emax,[10],71.5%
same,EC50,[11],30 µM
same,Emax,[12],59.2%
same,Emax,[13],20%
same,CLint scaled,[14],69.9 mL/min/kg
same,CLint scaled,[15],19.9 mL/min/kg
same,Fu,Brain,0.015
same,"K(p,uu,brain)",Nucleic Acid,0.27
same,Kp,Nucleic Acid,2.7
same,half-life,[16],58 min
same,Vdss,Rattus norvegicus,4 L/kg
Cn1c2ccccc2c2c(C(=O)NC[C@@H]3CCCN3CCc3ccccc3)cn(C3CCCC3)c(=O)c21,EC50,[1]; read-out: EC50,14.1 µM
same,EC50,[1]; read-out: pEC50 (converted),18.2 µM
same,Emax,[2],68.5%
CCCN1CCC[C@H]1CNC(=O)c1cn(C2CCCC2)c(=O)c2c1c1ccccc1n2C,EC50,[1]; read-out: EC50,6.5 µM
same,Emax,[2],48.4%
